≈ marks a conversion by molar mass, not a printed value.
Experiments:
PC-3 = test: Antiproliferative activity against human PC3 cells after 24 hrs by MTT assay; assay type: functional, cell-based; conditions: PC-3, 24 h
MCF7 [1] = test: Antiproliferative activity against human MCF7 cells after 24 hrs by MTT assay; assay type: functional, cell-based; conditions: MCF7, 24 h
BXPC-3 = test: Antiproliferative activity against human BxPC3 cells after 24 hrs by MTT assay; assay type: functional, cell-based; conditions: BXPC-3, 24 h
MCF7 [2] = test: Cell cycle arrest in human MCF7 cells expressing VDR siRNA assessed as accumulation at G0/G1 phase at 1 uM after 24 hrs by propidium iodide staining based flow cytometry (reference value: 49.17%); assay type: functional
MCF7 [3] = test: Cell cycle arrest in human MCF7 cells expressing VDR siRNA assessed as accumulation at S phase at 1 uM after 24 hrs by propidium iodide staining based flow cytometry (reference value: 32%); assay type: functional
MCF7 [4] = test: Induction of apoptosis in human MCF7 cells expressing scrambled siRNA assessed as live cells at 1 uM after 24 hrs by Annexin-V-FITC/propidium iodide staining based flow cytometry (reference value: 97.93%); assay type: functional
MCF7 [5] = test: Induction of apoptosis in human MCF7 cells expressing scrambled siRNA assessed as late apoptotic cells at 1 uM after 24 hrs by Annexin-V-FITC/propidium iodide staining based flow cytometry (reference value: 0.98%); assay type: functional
[6] = Half life in rat liver microsomes in presence of NADPH by HPLC method; assay type: ADME, microsome
In short: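 Compounds incubated with rat liver microsomes plus NADPH. Remaining compound quantified by HPLC at 0, 5, 10, 20, 30, 45, 60 and 90 min, and half-life calculated.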

MCF7 [7] = test: Cell cycle arrest in human MCF7 cells expressing VDR siRNA assessed as accumulation at G2/M phase at 1 uM after 24 hrs by propidium iodide staining based flow cytometry (reference value: 17.57%); assay type: functional
[8] = Solubility of the compound in water at pH 7.4 by HPLC method; assay type: physicochemical
In short: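 Aqueous solubility measured at pH 7.4, with samples quantified by HPLC.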

MCF7 [9] = test: Induction of apoptosis in human MCF7 cells expressing scrambled siRNA assessed as necrotic cells at 1 uM after 24 hrs by Annexin-V-FITC/propidium iodide staining based flow cytometry (reference value: 0.16%); assay type: functional
MCF7 [10] = test: Cell cycle arrest in human MCF7 cells expressing scrambled siRNA assessed as accumulation at G0/G1 phase at 1 uM after 24 hrs by propidium iodide staining based flow cytometry (reference value: 49.28%); assay type: functional
MCF7 [11] = test: Cell cycle arrest in human MCF7 cells expressing scrambled siRNA assessed as accumulation at S phase at 1 uM after 24 hrs by propidium iodide staining based flow cytometry (reference value: 29.79%); assay type: functional
MCF7 [12] = test: Induction of apoptosis in human MCF7 cells expressing VDR siRNA assessed as necrotic cells at 1 uM after 24 hrs by Annexin-V-FITC/propidium iodide staining based flow cytometry (reference value: 0.15%); assay type: functional
MCF7 [13] = test: Induction of apoptosis in human MCF7 cells expressing VDR siRNA assessed as early apoptotic cells at 1 uM after 24 hrs by Annexin-V-FITC/propidium iodide staining based flow cytometry (reference value: 0.49%); assay type: functional
MCF7 [14] = test: Induction of apoptosis in human MCF7 cells expressing VDR siRNA assessed as live cells at 1 uM after 24 hrs by Annexin-V-FITC/propidium iodide staining based flow cytometry (reference value: 98.35%); assay type: functional
MCF7 [15] = test: Cell cycle arrest in human MCF7 cells expressing scrambled siRNA assessed as accumulation at G2/M phase at 1 uM after 24 hrs by propidium iodide staining based flow cytometry (reference value: 19.6%); assay type: functional
MCF7 [16] = test: Induction of apoptosis in human MCF7 cells expressing scrambled siRNA assessed as early apoptotic cells at 1 uM after 24 hrs by Annexin-V-FITC/propidium iodide staining based flow cytometry (reference value: 0.93%); assay type: functional
MCF7 [17] = test: Induction of apoptosis in human MCF7 cells expressing VDR siRNA assessed as late apoptotic cells at 1 uM after 24 hrs by Annexin-V-FITC/propidium iodide staining based flow cytometry (reference value: 1.01%); assay type: functional

Structure (SMILES)	IC50 (PC-3)	IC50 (MCF7 [1])	IC50 (BXPC-3)	further results
CCn1c(C(=O)NCC(=O)OC)ccc1C(CC)(CC)c1ccc(OCS(=O)(=O)c2ccccc2)c(C)c1	> 50 µM	> 50 µM	20 µM	
CCn1c(C(=O)N[C@@H](C)C(=O)O)ccc1C(CC)(CC)c1ccc(OCS(=O)(=O)c2ccccc2)c(C)c1	16.8 µM	35.5 µM	20.8 µM	
CCN(CC)CCNC(=O)c1cc(C(CC)(CC)c2ccc(OCSC)c(C)c2)cn1CC	9.54 µM	4.64 µM	4.11 µM	Activity (MCF7 [2]): 51.44%; Activity (MCF7 [3]): 30.37%; Activity (MCF7 [4]): 95.2%; Activity (MCF7 [5]): 3.24%; half-life [6]: 48.1 min; Activity (MCF7 [7]): 16.92%; solubility [8]: 198 µg/mL (≈ 418 µM); Activity (MCF7 [9]): 0.39%; Activity (MCF7 [10]): 55.62%; Activity (MCF7 [11]): 30.52%; Activity (MCF7 [12]): 0.5%; Activity (MCF7 [13]): 0.91%; Activity (MCF7 [14]): 96.68%; Activity (MCF7 [15]): 12.37%; Activity (MCF7 [16]): 1.17%; Activity (MCF7 [17]): 1.91%
CCn1c(C(=O)N[C@@H](CCC(=O)O)C(=O)O)ccc1C(CC)(CC)c1ccc(OCS(=O)(=O)c2ccccc2)c(C)c1	> 50 µM	> 50 µM	> 50 µM	
CCn1c(C(=O)NCCNC(=O)OC(C)(C)C)ccc1C(CC)(CC)c1ccc(OCS(=O)(=O)c2ccccc2)c(C)c1	> 50 µM	> 50 µM	> 50 µM	
CCN(CC)CCNC(=O)c1ccc(C(CC)(CC)c2ccc(OCSc3ccccc3)c(C)c2)n1CC	2.23 µM	4.9 µM	5.67 µM	Activity (MCF7 [2]): 51.65%; Activity (MCF7 [3]): 30.12%; Activity (MCF7 [4]): 96.21%; Activity (MCF7 [5]): 2.85%; half-life [6]: 53.7 min; Activity (MCF7 [7]): 17.07%; solubility [8]: 25.6 µg/mL (≈ 47.8 µM); Activity (MCF7 [9]): 0.35%; Activity (MCF7 [10]): 55.65%; Activity (MCF7 [11]): 31.59%; Activity (MCF7 [12]): 0.47%; Activity (MCF7 [13]): 0.71%; Activity (MCF7 [14]): 97.03%; Activity (MCF7 [15]): 11.15%; Activity (MCF7 [16]): 0.59%; Activity (MCF7 [17]): 1.78%
CCn1c(C(=O)NCCN)ccc1C(CC)(CC)c1ccc(OCS(=O)(=O)c2ccccc2)c(C)c1	6.89 µM	6.47 µM	6.43 µM	half-life [6]: 34.9 min; solubility [8]: 65 µg/mL (≈ 127 µM)
CCn1c(C(=O)NC(C)(C)CO)ccc1C(CC)(CC)c1ccc(OCS(=O)(=O)c2ccccc2)c(C)c1	9.85 µM	20.7 µM	18.3 µM	
CCn1c(C(=O)N[C@@H](C)CO)ccc1C(CC)(CC)c1ccc(OCS(=O)(=O)c2ccccc2)c(C)c1	9.52 µM	10.8 µM	15.3 µM	half-life [6]: 43.8 min; solubility [8]: 35.7 µg/mL (≈ 67.8 µM)
CCn1c(C(=O)NCC(=O)O)ccc1C(CC)(CC)c1ccc(OCS(=O)(=O)c2ccccc2)c(C)c1	30.1 µM	33.1 µM	> 50 µM	
CCn1c(C(=O)N[C@@H](CC(=O)O)C(=O)O)ccc1C(CC)(CC)c1ccc(OCS(=O)(=O)c2ccccc2)c(C)c1	> 50 µM	> 50 µM	> 50 µM	
CCn1c(C(=O)N[C@H](CCC(=O)O)C(=O)O)ccc1C(CC)(CC)c1ccc(OCS(=O)(=O)c2ccccc2)c(C)c1	> 50 µM	> 50 µM	> 50 µM	
CCn1c(C(=O)N[C@H](C)CO)ccc1C(CC)(CC)c1ccc(OCS(=O)(=O)c2ccccc2)c(C)c1	7.79 µM	10.6 µM	10 µM	
CCn1c(C(=O)N[C@H](CO)C(C)C)ccc1C(CC)(CC)c1ccc(OCS(=O)(=O)c2ccccc2)c(C)c1	7.3 µM	25.5 µM	7.72 µM	half-life [6]: 46.3 min; solubility [8]: 27.8 µg/mL (≈ 50.1 µM)
CCn1c(C(=O)N[C@@H](CC(=O)OC)C(=O)OC)ccc1C(CC)(CC)c1ccc(OCS(=O)(=O)c2ccccc2)c(C)c1	6.49 µM	> 50 µM	> 50 µM	
CCn1c(C(=O)N[C@H](C)C(=O)O)ccc1C(CC)(CC)c1ccc(OCS(=O)(=O)c2ccccc2)c(C)c1	20.1 µM	> 50 µM	20.1 µM	
CCn1c(C(=O)N[C@H](C)C(=O)OC)ccc1C(CC)(CC)c1ccc(OCS(=O)(=O)c2ccccc2)c(C)c1	> 50 µM	> 50 µM	> 50 µM	
CCn1c(C(=O)N[C@@H](C)C(=O)OC)ccc1C(CC)(CC)c1ccc(OCS(=O)(=O)c2ccccc2)c(C)c1	> 50 µM	43.7 µM	17.9 µM	
CCN(CC)CCNC(=O)c1ccc(C(CC)(CC)c2ccc(OCS(=O)(=O)c3ccccc3)c(C)c2)n1CC	7.13 µM	4.68 µM	6.27 µM	half-life [6]: 62.4 min; solubility [8]: 117 µg/mL (≈ 207 µM)
CCn1c(C(=O)NCCCO)ccc1C(CC)(CC)c1ccc(OCS(=O)(=O)c2ccccc2)c(C)c1	11.3 µM	42 µM	26.6 µM	

Continued, in another order:

IC50 (PC-3)	IC50 (MCF7 [1])	IC50 (BXPC-3)	Structure (SMILES)	further results
14.1 µM	27.4 µM	> 50 µM	CCn1c(C(=O)N[C@@H](CO)CCO)ccc1C(CC)(CC)c1ccc(OCS(=O)(=O)c2ccccc2)c(C)c1	
10.6 µM	18.8 µM	13.2 µM	CCn1c(C(=O)N[C@@H](CO)C(C)C)ccc1C(CC)(CC)c1ccc(OCS(=O)(=O)c2ccccc2)c(C)c1	
6.81 µM	31.4 µM	> 50 µM	CCn1c(C(=O)N[C@H](CO)CCCO)ccc1C(CC)(CC)c1ccc(OCS(=O)(=O)c2ccccc2)c(C)c1	
12.1 µM	28.5 µM	15.9 µM	CCn1c(C(=O)N[C@H](CO)CCO)ccc1C(CC)(CC)c1ccc(OCS(=O)(=O)c2ccccc2)c(C)c1	
36.6 µM	16.3 µM	30.4 µM	CCN(CC)CCNC(=O)c1cc(C(CC)(CC)c2ccc(OCS(C)(=O)=O)c(C)c2)cn1CC	
13.4 µM	29.6 µM	16.4 µM	CCn1c(C(=O)N[C@@H](CO)CCCO)ccc1C(CC)(CC)c1ccc(OCS(=O)(=O)c2ccccc2)c(C)c1	
17.7 µM	15.5 µM	19.9 µM	CCn1c(C(=O)NCCO)ccc1C(CC)(CC)c1ccc(OCS(=O)(=O)c2ccccc2)c(C)c1	
26.3 µM	41.2 µM	> 50 µM	CCn1c(C(=O)NC2(C(=O)O)CC2)ccc1C(CC)(CC)c1ccc(OCS(=O)(=O)c2ccccc2)c(C)c1	
3.65 µM	24.5 µM	16.2 µM	CCn1c(C(=O)N[C@H](C(=O)O)C(C)C)ccc1C(CC)(CC)c1ccc(OCS(=O)(=O)c2ccccc2)c(C)c1	
> 50 µM	> 50 µM	> 50 µM	CCn1c(C(=O)N[C@H](CC(=O)O)C(=O)O)ccc1C(CC)(CC)c1ccc(OCS(=O)(=O)c2ccccc2)c(C)c1	
40.4 µM	> 50 µM	> 50 µM	CCn1c(C(=O)NCCC(=O)OC)ccc1C(CC)(CC)c1ccc(OCS(=O)(=O)c2ccccc2)c(C)c1	
46.7 µM	14.7 µM	33.7 µM	CCN(CC)CCNC(=O)c1ccc(C(CC)(CC)c2ccc(OCS(C)(=O)=O)c(C)c2)n1CC	
14.4 µM	> 50 µM	> 50 µM	CCn1c(C(=O)NCCC(=O)O)ccc1C(CC)(CC)c1ccc(OCS(=O)(=O)c2ccccc2)c(C)c1	
3.07 µM	44.7 µM	13.9 µM	CCn1c(C(=O)N[C@@H](C(=O)O)C(C)C)ccc1C(CC)(CC)c1ccc(OCS(=O)(=O)c2ccccc2)c(C)c1	
3.56 µM	28.8 µM	45.4 µM	CCn1c(C(=O)NC2(CO)CC2)ccc1C(CC)(CC)c1ccc(OCS(=O)(=O)c2ccccc2)c(C)c1	

Source: ChEMBL document CHEMBL4270638, “Sulfonyl-containing phenyl-pyrrolyl pentane analogues: Novel non-secosteroidal vitamin D receptor modulators with favorable physicochemical properties, pharmacokinetic properties and anti-tumor activity” (Eur J Med Chem, 2018)
